Screens: PubChem, several laboratories
Rad51 HR inh – Rad51 (human) homologous recombination inhibition; 200,000 tested, 0.085% active; Q06609; inhibition, % at 10 µM; hRad51 DNA strand exchange, fluorescence dequenching;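 active = inhibition above 40% at the single screening dose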
Target sequence (Q06609 whole entry, looked up): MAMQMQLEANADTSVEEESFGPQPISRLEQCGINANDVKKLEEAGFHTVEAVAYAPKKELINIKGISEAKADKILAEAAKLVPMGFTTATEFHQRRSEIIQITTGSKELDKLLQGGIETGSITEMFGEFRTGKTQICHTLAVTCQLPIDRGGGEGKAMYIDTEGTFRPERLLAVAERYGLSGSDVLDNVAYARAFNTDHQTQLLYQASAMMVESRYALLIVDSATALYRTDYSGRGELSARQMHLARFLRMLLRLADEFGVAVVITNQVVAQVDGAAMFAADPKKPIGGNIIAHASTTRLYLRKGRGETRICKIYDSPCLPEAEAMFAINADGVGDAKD
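System: human Rad51 nucleoprotein filaments preassembled on unlabelled ssDNA. Reagent: labelled 47-mer dsDNA for strand exchange. Schedule: 30-min compound preincubation and 15-min exchange, both room temperature. Measured by: FRET fluorescence dequenching, excitation 485 nm, emission 520 nm. Read-out: Fluorescence-based percent inhibition, control- and blank-normalised. Benchmarks: plate controls and plate blanks.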
HMGR II inh – E. faecalis class II HMG-CoA reductase inhibition. purified E. faecalis HMGR, NADPH absorbance 340 nm kinetic. inhibition, % at 10 µM. 190,000 tested, 0.41% active. AID 1066;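 active = inhibition above a set limit, the median over all tested compounds plus 3 SD, cut at about 9.5% in these data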;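 also: enzyme runs in reverse so mevalonate oxidation gives rising NADPH absorbance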
Yeast growth inh – reduces growth of yeast BB579 in restrictive medium. S. cerevisiae BB579 growth, OD615, 48 h. inhibition, % at 10 µM. 140,000 tested, 0.51% active. AID 804;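 active = inhibition above a set limit, 3 SD over the mean compound inhibition, cut at about 44% in these data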
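Detection: OD615 turbidity measurement; Material: Saccharomyces cerevisiae DeaD strain BB579, replicative lifespan model yeast; Timing: 48 h exposure, 30 °C; Doses: single 10 µM dose; Medium: CSMM-D restrictive synthetic medium containing dextrose (glucose); Controls: amphotericin B at 10 µg/mL as positive control.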
Measles CPE – protection of cells from measles virus; AID 841; Measles virus-infected cells, CPE protection, absorbance; protection (pct of control), % at 4 µM; 140,000 tested, 1.5% active; in the data active = protection mostly above about 24%, no sharp cut-off; inactive = mostly below about 26%
Arbovirus inh – antivirals against arbovirus infection | 200,000 tested, 0.37% active | arbovirus infection cell-based antiviral screen | inhibition, % at 10 µM; in the data active = inhibition above about 30%
Yeast lifespan up – yeast lifespan extension | S. cerevisiae growth with nicotinamide, OD615; deaD strain in restrictive glucose medium | inhibition of the nicotinamide effect, % at 10 µM | 130,000 tested, 0.68% active;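 active = inhibition above a set limit, placed 3 SD over the median of all compounds, cut at about 26% in these data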
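Test system: DeaD-strain S. cerevisiae / Buffer or medium: restrictive glucose medium / Also added: nicotinamide 1.5 mM / Doses: one concentration, 10 µM, DMSO 0.25% / Schedule: 48 h at 30 °C / Signal: OD615 measurement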
Of the large screens only hits and unclear results are named; the others gave an inactive call. Shown are actives, neighbours in structure and some others; about 2.4% of the full set was active somewhere.

CCc1ccc(S(=O)(=O)c2ccc(-n3nc(C)cc3N)cc2)cc1	Arbovirus inh 33.0 (no result: Yeast growth inh, Measles CPE, Yeast lifespan up)
CN(c1ccc(C(=O)N2CCCCC2)cc1)S(=O)(=O)c1ccccc1	HMGR II inh 31.0
Cc1nc(NCc2ccco2)c2c3c(sc2n1)CCC3	none
CCOc1ccc(N2C(=O)CC(SCCN)C2=O)cc1 (configuration not stated)	none
CC1(C)Cc2c(c(-c3ccccc3)[nH]c(=O)c2C#N)CO1	none
COCC(=O)N(Cc1cc2cc(OC)ccc2[nH]c1=O)c1ccc(C)cc1	none
CC(=O)N(C1=C(O)c2ccccc2C(=O)C1=O)C1CCCCC1	none (no result: HMGR II inh)
O=C1NCCN1Cc1ccccc1F	Measles CPE 40.1
Cc1ccc(-n2c(C)cc(-c3csc(N)n3)c2C)cc1	Measles CPE 51.7
CSc1ccc(-c2c(C#N)c(N)nc3c2CCCC3)cc1	Measles CPE 40
CN1C(=O)C(O)(CC(=O)c2ccccc2O)c2cc(Br)ccc21 (configuration not stated)	Yeast growth inh 53.6
COc1cc(C2C=C(C34CC5CC(CC(C5)C3)C4)NC(=S)N2)cc(OC)c1OC (configuration not stated)	none
CCC1Oc2ccc(C)cc2N(CC(=O)N2CCN(c3ccc(F)cc3)CC2)C1=O (configuration not stated)	Measles CPE 28.4
CC(=O)C1=C(C)Nc2ncnn2C1c1ccccc1Cl (configuration not stated)	Measles CPE 101
O=C(NC(=S)N1CCc2ccccc21)c1ccccc1Br	Yeast lifespan up 27.4
COC(=O)N/N=C/c1ccc(-c2cc(Cl)ccc2Cl)o1	none
COc1cc(S(=O)(=O)NC2CCCCC2C)ccc1-n1cnnn1 (configuration not stated)	none (no result: Yeast growth inh, Measles CPE, Yeast lifespan up)
N/C(=N\OC(=O)c1cccc2ccccc12)c1ccc(Br)cc1	none
Cc1csc(NC(=O)C2COc3ccccc3O2)n1 (configuration not stated)	none
CCN(CC)S(=O)(=O)c1ccc(OC)c(NC(=S)Nc2cccc(C)c2C)c1	Measles CPE 45
CC1Cc2ccccc2N1C(=O)CSc1nnc(NC(=O)Cc2cccs2)s1 (configuration not stated)	none
CCCn1c(=S)[nH]c2ccccc2c1=O	HMGR II inh 15.5 (no result: Yeast growth inh, Measles CPE, Yeast lifespan up)
COCCCNC(CC(=O)Nc1ccc(OC)cc1OC)C(=O)O (configuration not stated)	Yeast lifespan up 101
CCN(CCNC(=O)CN1CCN(Cc2ccc(Cl)cc2)C1=O)c1ccccc1	none
Cc1sc2ncn(C(C)C(=O)OC3CCCCC3)c(=O)c2c1C (configuration not stated)	Yeast lifespan up 27
Cn1nc(-c2ccc(Cl)cc2)nc2c(=O)n(C)c(=O)nc1-2	Yeast growth inh 100
COc1cccc(C2CC(c3c(-c4ccccc4)c4cc(Cl)ccc4[nH]c3=O)=NN2S(C)(=O)=O)c1OC (configuration not stated)	Measles CPE 68.5
CCc1cc(C(=O)O)c(NC(=O)c2cc(OC)c(OC)c(OC)c2)s1	Arbovirus inh 76 (no result: Yeast growth inh, Measles CPE, Yeast lifespan up)
COC(=O)c1ccc(C(=O)OC)c(NC(=S)N2CCN(c3cccc(Cl)c3)CC2)c1	none
O=C(/C(=C\c1ccccc1)c1nc2ccccc2[nH]1)c1ccc(Cl)cc1	none
CCCCn1c(=O)c2ccccc2c2ccccc2c1=O	HMGR II inh 31.6
Cn1c(=O)c2c(ncn2CC(=O)OCC(=O)Nc2ccccc2)n(C)c1=O	HMGR II inh 10.2 (no result: Yeast growth inh, Measles CPE, Yeast lifespan up)
COc1cc(/C=N/NC(=O)COc2c(C)cc([N+](=O)[O-])cc2C)ccc1OC(=O)c1ccccc1Br	none
Oc1ccc(Br)cc1-c1nc2cnccn2c1NC1CCCC1	Arbovirus inh 61.9
O=C(c1ccc([N+](=O)[O-])cc1)N1CCSC1c1ccccc1Cl (configuration not stated)	HMGR II inh 11 (no result: Yeast growth inh, Measles CPE, Yeast lifespan up)
COC(=O)Cc1ccc(NC(=S)N2CCN(c3ccc(OC)cc3)CC2)cc1	Measles CPE 34
O=C(CSc1nnc(-c2cccs2)n1-c1ccccc1)N1CCCC1	none
Cc1cc(NC(=S)NC(=O)/C=C/c2ccc(S(=O)(=O)N3CCOCC3)cc2)ccc1Br	none (no result: Yeast growth inh, Measles CPE, Yeast lifespan up)
Cc1ccc(NC(=O)C(=O)NCc2ccc(/C=C(/C#N)C(=O)NCc3cccnc3)o2)cc1C	none
COc1ccc2cc(-c3cc(C(=O)O)c4ccccc4n3)ccc2c1	Arbovirus inh 34
Cc1nnc(C)n1N	none (no result: Yeast growth inh, Measles CPE, Yeast lifespan up)
COc1cccc(NC(=O)Nc2ccccc2C(N)=O)c1	none (no result: Yeast growth inh, Measles CPE, Yeast lifespan up)
CNc1cc(CSC)nc(SCc2ccc(Cl)cc2Cl)n1	Measles CPE 26.4
CC1(C)CC(=O)C(N=Nc2cc3c(cc2[N+](=O)[O-])OCCO3)=C(O)C1	none (no result: Yeast growth inh, Measles CPE, Yeast lifespan up)
c1ccc2c(c1)Cc1cc(CN3CCOCC3)ccc1-2	none
NC(=O)c1cccnc1Nc1ccccc1Cl	none
Cc1ccc(SCC(=O)c2c(C)[nH]c3ccccc23)cc1	Measles CPE 40.6
CCN(CC(=O)Nc1cc(Cl)ccc1OC)CC(=O)NC1CCS(=O)(=O)C1 (configuration not stated)	none (no result: HMGR II inh, Yeast growth inh, Measles CPE, Arbovirus inh, Yeast lifespan up)
COc1ccc(S(=O)(=O)Nc2nnc(CC(C)C)s2)cc1	none (no result: Rad51 HR inh)
O=C1c2ccccc2C(=O)N1CC1c2ccccc2CCN1C(=O)C1CCCCC1 (configuration not stated)	none
COC(=O)c1ccccc1NC(=O)C1CCN(C(=O)c2cc(OC)c(OC)c(OC)c2)CC1	Arbovirus inh 124
CCOC(=O)c1c(/N=C/C2=C(O)CC(C)(C)CC2=O)sc(C)c1C	Measles CPE 52.0
CC(CC(=O)Nc1ccc(C(N)=O)cc1)c1ccccc1 (configuration not stated)	Measles CPE 29
CCC(=O)NCCCOc1ccccc1	none
CC(C(=O)O)N1C(=O)c2ccccc2C1=O (configuration not stated)	HMGR II inh 12.5
CN1CCCC(C#CC(O)(c2ccccc2)c2ccccc2)C1 (configuration not stated)	none (no result: Yeast growth inh, Measles CPE, Yeast lifespan up)
C=CCn1cnc2c(nnn2-c2ccc(Cl)cc2)c1=O	HMGR II inh 15.6 (no result: Yeast growth inh, Measles CPE, Yeast lifespan up)
COc1ccccc1N1CC(C(=O)Nc2nnc(SCc3ccccn3)s2)CC1=O (configuration not stated)	Yeast lifespan up 30
